From PubChem BioAssay
Calls of active or inactive are those of the source.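 The calls were made as follows, unless noted: active = NADPH fluorescence slope more negative than the mean of all samples by about 3 SD, 99.7% confidence; inactive = the rest.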

Experiments:
[1] = inhibitors of TNFa-induced NFkB p65 translocation, primary screen, imaging, HUVEC, MLSMR starter and 10KST1 sets (AID 438;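 active = inhibition above 20% together with a positive visual image hit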;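 also: compound added about 3h40 before a 20 min TNFalpha stimulation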;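 as to inhibition: signal is the nuclear over cytoplasmic p65 intensity ratio per well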); conditions: HUVEC TNFa-induced p65 nuclear translocation; cell count: measured here: nuclei count (cytotoxicity indicator), at 2.08 µM; inhibition: at 2 µM, stronger effect = higher value, 0% TNFa-plus-vehicle, 100% no-TNFa wells
[2] = endothelial E-selectin expression blockers – imaging, HUVEC, immunofluorescence, MLSMR starter and 10KST1 sets, primary screen (AID 487;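 active = visually confirmed hit in the image check and inhibition above 20%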;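 as to inhibition: signal is fraction of cell area covered by stained E-selectin grains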;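 as to nuclei count: 100% = median nuclei count of all wells on the same plate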); conditions: HUVEC TNFalpha-induced E-selectin immunofluorescence imaging, at 2 µM; inhibition: stronger effect = higher value; nuclei count: measured here: cell number, toxicity
[3] = Primary imaging screen for DUSP6 inhibitors that restore phospho-Erk in transfected HeLa cells, chemical complementation (AID 609;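 active = compounds giving at least 50% inhibition in the cell-based MKP-3 phosphatase rescue imaging test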;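 as to inhibition: phospho-Erk level distribution per well compared with pooled transfected vehicle control wells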); conditions: HeLa MKP-3 transfected, phospho-Erk imaging KS statistic, at 10 µM, cells stimulated with TPA for 15 min
[4] = target: Dual specificity protein phosphatase 6 (Homo sapiens) (UniProt Q16828); experiment: as above; conditions: HeLa MKP-3 transfected, phospho-Erk imaging KS statistic; at 10 µM; stronger effect = higher value; cells stimulated with TPA for 15 min
Sequence of Dual specificity protein phosphatase 6 (Homo sapiens) (Q16828 whole entry, looked up): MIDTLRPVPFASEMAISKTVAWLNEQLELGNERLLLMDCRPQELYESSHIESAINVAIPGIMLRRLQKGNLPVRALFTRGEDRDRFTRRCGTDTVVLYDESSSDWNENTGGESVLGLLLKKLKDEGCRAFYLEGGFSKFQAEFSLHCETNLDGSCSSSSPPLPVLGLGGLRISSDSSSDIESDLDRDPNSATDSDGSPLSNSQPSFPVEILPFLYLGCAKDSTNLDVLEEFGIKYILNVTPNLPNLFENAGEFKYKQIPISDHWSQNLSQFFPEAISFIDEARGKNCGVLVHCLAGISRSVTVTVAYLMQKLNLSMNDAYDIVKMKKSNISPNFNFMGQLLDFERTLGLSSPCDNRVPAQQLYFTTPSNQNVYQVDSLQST

[5] = target: Voltage-gated potassium channel subunit beta-2 (Rattus norvegicus) (UniProt P62483); experiment: inhibitors of rat Kvbeta2 reductase activity – biochemical, NADPH fluorescence, primary screen (AID 622;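 active = fluorescence slope higher than the sample average by over 3 SD, cut at about -0.22 in these data, passing the limit was not always enough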;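 also: slope of raw intensity against log time taken from 70 to 1610 s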); conditions: recombinant KvBeta, 4-cyanobenzaldehyde reduction, at 10 µM, stronger effect = higher value
Sequence of Voltage-gated potassium channel subunit beta-2 (Rattus norvegicus) (P62483 whole entry, looked up): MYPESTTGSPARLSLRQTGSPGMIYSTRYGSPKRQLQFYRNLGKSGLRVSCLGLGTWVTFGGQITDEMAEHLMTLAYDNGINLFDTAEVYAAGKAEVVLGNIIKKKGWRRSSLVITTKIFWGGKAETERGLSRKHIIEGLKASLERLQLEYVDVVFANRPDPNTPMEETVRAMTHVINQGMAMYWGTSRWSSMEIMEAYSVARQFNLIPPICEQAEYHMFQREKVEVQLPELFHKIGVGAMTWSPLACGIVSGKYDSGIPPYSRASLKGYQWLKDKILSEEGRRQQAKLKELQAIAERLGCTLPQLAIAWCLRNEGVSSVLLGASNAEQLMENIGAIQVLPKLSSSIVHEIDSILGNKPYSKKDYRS

[6] = target: Voltage-gated potassium channel subunit beta-2 (Rattus norvegicus) (UniProt P62483); experiment: enhancers of rat Kvbeta2 NADPH turnover – biochemical, NADPH fluorescence, primary screen (AID 623); conditions: Recombinant KvBeta, NADPH fluorescence decrease slope, 10 min; at 10 µM; stronger effect = lower value;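 also: fluorescence intensity change per second fitted from 20 to 320 s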
[7] = target: Alpha-2C adrenergic receptor (Homo sapiens) (UniProt P18825); experiment: compounds altering alpha2C-coupled GIRK flux – cell-based, HEK293 alpha2C/GIRK1/2, thallium flux, primary screen (AID 624;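 active = fluorescence slope after compound addition differing from the mean of all screened samples at 99.7% confidence, in either direction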;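 also: slope of fluorescence ratio to pre-addition baseline per second over 15 to 24 s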); conditions: thallium flux BTC fluorescence, at 10 µM, actives lie on both sides
Sequence of Alpha-2C adrenergic receptor (Homo sapiens) (P18825 whole entry, looked up): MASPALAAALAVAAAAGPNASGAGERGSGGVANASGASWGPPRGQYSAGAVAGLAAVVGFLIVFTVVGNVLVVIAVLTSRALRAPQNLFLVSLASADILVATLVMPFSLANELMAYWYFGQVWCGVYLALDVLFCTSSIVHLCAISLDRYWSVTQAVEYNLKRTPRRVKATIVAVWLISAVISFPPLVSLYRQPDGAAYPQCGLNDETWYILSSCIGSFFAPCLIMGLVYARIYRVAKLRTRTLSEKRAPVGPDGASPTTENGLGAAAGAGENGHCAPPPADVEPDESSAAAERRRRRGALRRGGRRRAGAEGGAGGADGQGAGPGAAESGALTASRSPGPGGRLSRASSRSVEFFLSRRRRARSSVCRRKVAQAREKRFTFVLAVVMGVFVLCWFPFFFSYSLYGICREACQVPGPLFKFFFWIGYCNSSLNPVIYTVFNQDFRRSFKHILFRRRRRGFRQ

[8] = inhibitors of larval lipid processing in zebrafish, primary screen, whole organism, PED6 fluorescence, gall bladder and intestine (AID 686;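 active = a full or partial loss of lipid-probe fluorescence in the fish gall bladder, intestine or both, judged by eye; inactive = no fluorescence loss, or compound toxic to the fish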;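 also: larvae 5 to 7 days old with five fish per well; signal comes from phospholipase A2 cleavage of quenched PED6 carried via bile; overnight exposure to compound and PED6 before scoring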); conditions: Zebrafish larvae PED6 lipid processing, fluorescence scoring; screened at 20 µM (by protocol)
Summary of the method: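 Doses: 20 µM single dose. Test system: live zebrafish larvae aged 5-7 days, whole organism. Quantity: five larvae per well. Measured by: By-eye fluorescence microscopy. Reagent: ingested quenched lipid PED6 at 100 nM. Read-out: visual per-well fluorescence inhibition score. Times: overnight exposure of larvae to compound plus PED6.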

[9] = loss of swimming-algae plug formation – whole organism, Chlamydomonas reinhardtii, WT vs cilia-less mutant, absorbance, 96-well, primary screen (AID 463189;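 active = inhibition at or above 50% relative to wild type and mutant plate controls; inactive = inhibition below 50%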;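 also: 0% = wild type cc124 cells in DMSO and 100% = ciliumless bld1 mutant cells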); conditions: Chlamydomonas reinhardtii gravitaxis, OD600 absorbance, 2 days; at 10 µM; stronger effect = higher value
[10] = measured here: cell density z-score
[11] = measured here: nuclear c-Myc green intensity z-score
[12] = measured here: nuclear pErk red intensity z-score, stronger effect = higher value

SMILES | cell count [1] | inhibition [1] | inhibition [2] | nuclei count [2] [%] | z-score [3, 10] | z-score [3, 11] | z-score [3, 12] | inhibition [4] | fluorescence slope [5] | NADPH fluorescence slope [6] | slope [7] | outcome [8] | inhibition [9]
CC(C)OC(=O)C(C#N)c1nc2ccccc2nc1N1CCCC1 (stereo not given) | 485 | -22.5% (inactive) | -48.2% (inactive) | 129 | 2.22 | -1.34 | -1.3 | 22.7% (inactive) | -0.543 (inactive) | -1.4e-05 (inactive) | 0.00397 (inactive) | inactive | 5.71% (inactive)
CCOC(=O)CCc1c(C)c(C#N)c2nc3ccccc3n2c1-n1ccnc1 | 559 | -4.6% (inactive) | -37.8% (inactive) | 140 | 1.11 | -0.305 | 0.783 | 25.8% (inactive) | -0.172 (inactive) | -3.3e-07 (inactive) | 0.0062 (inactive) | inactive | -3.19% (inactive)
CC(=O)C1(C)OC(N)=C(C#N)C(c2ccccc2)C1(C#N)C#N (stereo not given) | 511 | -7.2% (inactive) | -76.9% (inactive) | 155 | 0.834 | -0.296 | -1.55 | -2.91% (inactive) | -0.377 (inactive) | 2.9e-06 (inactive) | 0.00393 (inactive) | inactive | 23.7% (inactive)
Cc1ccc(C#N)c(SCc2cc3c(cc2Cl)OCO3)n1 | 538 | -31.1% (inactive) | -76.1% (inactive) | 159 | -0.24 | -0.891 | -0.243 | -2.47% (inactive) | -0.515 (inactive) | -6.3e-05 (inactive) | 0.00686 (inactive) | inactive | 28.8% (inactive)
CC(C)(C)C1=Nn2c(nnc2-c2ccco2)SC1 | 663 | -3.7% (inactive) | -70.4% (inactive) | 165 | -0.164 | 0.534 | -0.139 | -6.06% (inactive) | -0.423 (inactive) | -0.000133 (inactive) | 0.00705 (inactive) | inactive | -3.69% (inactive)
CCN1CC2=C(OC(N)=C(C#N)C2c2ccccc2)/C(=C\c2ccccc2)C1 (stereo not given) | 489 | -6.9% (inactive) | -190% (inactive) | 174 | 0.232 | -0.856 | 0.432 | 9.61% (inactive) | -0.332 (inactive) | -1.3e-05 (inactive) | 0.00402 (inactive) | active; no signal in intestine only | 14.6% (inactive)
N#CCCSc1nc(N2CCOCC2)c2c(c1C#N)CCCC2 | 572 | -15.5% (inactive) | -43.5% (inactive) | 168 | -1.47 | -0.393 | -0.37 | 5.65% (inactive) | -0.357 (inactive) | 1.4e-05 (inactive) | 0.00506 (inactive) | inactive | -11.5% (inactive)
CC(=O)C(=[N+]=[N-])C(=O)NCc1ccccc1 | 474 | -11.6% (inactive) | -71.5% (inactive) | 95.4 | 0.378 | -1.15 | 0.485 | 5.95% (inactive) | -0.518 (inactive) | -4e-05 (inactive) | 0.00636 (inactive) | inactive | 24.1% (inactive)
CC(=O)c1cc(C#N)c(SCC(=O)C(C)(C)C)nc1C | 620 | -22.5% (inactive) | 43.4% (inactive) | 103 | -0.699 | -0.489 | -0.711 | -3.95% (inactive) | -0.462 (inactive) | -1.9e-05 (inactive) | 0.00715 (inactive) | inactive | 42.5% (inactive)
COCc1[nH]nc2c1C(c1ccnc3ccccc13)C(C#N)=C(N)O2 (stereo not given) | 589 | -5% (inactive) | 26.1% (inactive) | 102 | 0.598 | -2.1 | -0.301 | 29.9% (inactive) | -0.519 (inactive) | -1.8e-05 (inactive) | 0.00587 (inactive) | inactive | 15.7% (inactive)
Cc1ccc2c(=O)c(CN(C)C3CCN(C)CC3)c(C)[nH]c2c1C | 498 | -21.3% (inactive) | -40.5% (inactive) | 142 | 0.488 | 0.313 | -0.364 | 1.12% (inactive) | -0.491 (inactive) | -4.5e-05 (inactive) | 0.00468 (inactive) | inactive | 1.23% (inactive)
COc1cc(C2C(C(=O)c3ccc(C)o3)=C(O)C(=O)N2c2cc(C)on2)cc(OC)c1OC (stereo not given) | 531 | -0.1% (inactive) | -101% (inactive) | 125 | 1.95 | 0.514 | -0.298 | 19.3% (inactive) | -0.507 (inactive) | -9.6e-06 (inactive) | 0.00526 (inactive) | inactive | -18.1% (inactive)
COc1cccc(C2/C(=C(/O)c3cnn(-c4ccccc4)c3C)C(=O)C(=O)N2CCN(C)C)c1OC (stereo not given) | 502 | 6.3% (inactive) | -119% (inactive) | 152 | -0.295 | 0.206 | -1.1 | -7.01% (inactive) | -0.506 (inactive) | -2.1e-05 (inactive) | 0.00541 (inactive) | inactive | 8.54% (inactive)
CCOC(=O)C1=C(C)NC(SCC(=O)Nc2nc(C)cs2)=C(C#N)C1c1cccs1 (stereo not given) | 540 | -13.4% (inactive) | -57.8% (inactive) | 106 | 1.78 | -0.812 | -0.565 | -7.28% (inactive) | -0.472 (inactive) | 6.5e-06 (inactive) | 0.006 (inactive) | inactive | 2.72% (inactive)
Cc1ccc(OCC(=O)NCC(=O)n2nc(C)cc2C)cc1 | 580 | -8% (inactive) | 13.1% (inactive) | 170 | -0.967 | -0.193 | 1.92 | -7.01% (inactive) | -0.382 (inactive) | -2.8e-05 (inactive) | 0.00489 (inactive) | inactive | -1.21% (inactive)
COc1ccc(OCC(O)Cn2c(Nc3cccc(C)c3)nc3c2c(=O)n(C)c(=O)n3C)cc1 (stereo not given) | 514 | -0.2% (inactive) | -160% (inactive) | 139 | 1.7 | -1.51 | -0.035 | 26.3% (inactive) | -0.541 (inactive) | -3.3e-05 (inactive) | 0.00591 (inactive) | inactive | 7.54% (inactive)
COc1cccc(-c2nnc3sc(-c4ccco4)nn23)c1 | 467 | -4% (inactive) | 3.6% (inactive) | 105 | 1.05 | -0.932 | -0.641 | 8.31% (inactive) | -0.463 (inactive) | 1.3e-05 (inactive) | 0.00496 (inactive) | active; weak signal in gallbladder and intestine | 38.1% (inactive)
CCOCc1nc(N)[nH]c(=O)c1Cc1ccc(OC(C)C)cc1 | 350 | -14.1% (inactive) | -184% (inactive) | 133 | 0.756 | -0.664 | -2.13 | 17% (inactive) | -0.436 (inactive) | -2e-05 (inactive) | 0.00784 (inactive) | inactive | 23.2% (inactive)
Cc1cccc(C)c1OCC(O)CNS(=O)(=O)c1ccccc1C(=O)N1CCOCC1 (stereo not given) | 458 | 1.5% (inactive) | -196% (inactive) | 172 | -0.426 | 0.519 | 1.28 | 2.71% (inactive) | -0.387 (inactive) | -1.1e-05 (inactive) | 0.00603 (inactive) | inactive | -5.56% (inactive)
Cn1c(=O)c2c(nc(OCc3cccnc3)n2Cc2ccccc2)n(C)c1=O | 599 | 8.2% (inactive) | 3.5% (inactive) | 138 | 1.08 | -0.258 | 0.62 | -2.91% (inactive) | -0.517 (inactive) | -0.000111 (inactive) | 0.00473 (inactive) | inactive | -5.51% (inactive)
